Source: PubChem
FLuc stim CS = firefly luciferase counter-screen for stimulation assays | P08659 | ATPlite luciferase biochemical, luminescence, 10 min; 0 = ATP-free wells, 1 = DMSO control | activation factor at 10 µM | 200,000 tested, under 10 active | AID 1027;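 active means luciferase activation factor, scaled between plate controls, of at least 2 with compound at 10 µM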
Target sequence (P08659 whole entry, looked up): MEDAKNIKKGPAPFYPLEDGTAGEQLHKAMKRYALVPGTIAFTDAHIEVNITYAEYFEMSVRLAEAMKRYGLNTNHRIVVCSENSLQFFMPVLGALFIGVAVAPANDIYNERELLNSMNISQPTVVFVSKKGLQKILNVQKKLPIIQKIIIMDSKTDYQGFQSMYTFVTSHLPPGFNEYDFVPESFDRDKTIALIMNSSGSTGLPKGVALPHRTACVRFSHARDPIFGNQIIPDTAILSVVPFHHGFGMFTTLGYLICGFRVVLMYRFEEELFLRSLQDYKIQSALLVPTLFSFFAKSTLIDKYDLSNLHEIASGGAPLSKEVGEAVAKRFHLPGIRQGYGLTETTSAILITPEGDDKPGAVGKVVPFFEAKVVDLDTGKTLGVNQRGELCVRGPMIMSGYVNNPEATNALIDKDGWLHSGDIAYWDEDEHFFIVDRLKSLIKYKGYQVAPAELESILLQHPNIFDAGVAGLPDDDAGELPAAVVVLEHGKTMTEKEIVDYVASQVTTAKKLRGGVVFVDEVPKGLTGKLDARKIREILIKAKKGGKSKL
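Assay system: Luciferase/luciferin reagent mix; Medium: PBS as buffer for the ATP substrate; Dosing: test compounds dosed from 2 mM stocks in 100% DMSO; Times: 10 min, room temperature; Signal: luminescence from luciferase reaction; Read-out: luciferase activation; Controls: No-ATP low control, compound-free enzyme-plus-ATP high control.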
STAT3 inh = STAT3 signaling inhibition; 190,000 compounds, 0.89% hits; inhibition, % at 5.5 µM; AID 862; U3A cells, IL-6 STAT3-luciferase reporter, luminescence; host cell line lacks STAT1;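 active means inhibition above the mean inhibition across all screened compounds plus 3 SD, cut at about 44% in these data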;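 further: 0% = DMSO only wells and 100% = 100 µM nifuroxazide control wells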
TRAIL sens C8 = caspase-8 TRAIL sensitization. 360,000 compounds, 1% hits. AID 624354. inhibition (viability loss, TRAIL sensitization), % at 10 µM. NB7+C8 cells + TRAIL, ATPlite viability luminescence;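 active means compounds causing at least 50% loss of cell viability in the single-dose screen, relative to plate controls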
PPC-1+TRAIL kill = compounds killing PPC-1 cancer cells with TRAIL present (potentiator screen, no TRAIL-free arm). 220,000 compounds, 0.41% hits. AID 1443. cell killing (% activity), % at 4 µM or 5 µM. PPC-1 cells + TRAIL, ATPLite viability luminescence;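 active means cell killing above 50% in the first pass at 4 µM, then a duplicate retest at 5 µM averaging 50% or more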;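 further: plate controls were cells with TRAIL plus DMSO for no effect and medium-only wells lacking cells for full effect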
HSP90 refold inh = blocks HSP90-mediated luciferase refolding in reticulocyte lysate; Rabbit reticulocyte lysate, luciferase refolding luminescence, 3 h; inhibition, % at 5.6 µM; 290,000 compounds, 0.91% hits;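 active means inhibition above the screen-wide mean plus 3 SD, computed separately per campaign, cut at about 16% in these data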;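 further: 0% = DMSO wells and 100% = 60 µM geldanamycin wells; inhibitors lower the luminescence because luciferase stays unfolded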
FLuc inhib CS = Photinus pyralis luciferase inhibition counter-screen. inhibition, % at 10 µM. 200,000 compounds, 1.5% hits. ATPLite firefly luciferase biochemical luminescence, 10 min. P08659;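 active means inhibition above about 50% when tested at 10 µM, limit read from the data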
* hit, by the source's call; . = no result shown. An excerpt weighted towards active compounds, which were near 2.2% of everything screened.

SMILES	FLuc stim CS	STAT3 inh	TRAIL sens C8	PPC-1+TRAIL kill	HSP90 refold inh	FLuc inhib CS
O=C(Nc1sc2c(c1C(=O)O)CCCCC2)c1ccccc1	0.3	4	38	36	4	72*
COCCCn1c(C(=O)Nc2ccc3c(c2)OCO3)cc2c(=O)n3cccc(C)c3nc21	.	.	54*	.	.	.
CCOC(=O)C1CCN(C(=O)c2sc3nc(-c4ccccc4)cn3c2C)CC1	1	9	0	-4	0	-3
O=C(CC(Nc1cccc(Cl)c1Cl)C(=O)O)c1ccccc1 (configuration not stated)	1.1	-47	-1	27	-1	-7
O=C(Nc1ccc2nc(-c3cccs3)[nH]c2c1)c1ccco1	0.4	22	48	11	-3	62*
Cc1nn(-c2ccccc2)c2c1C(c1c(C)[nH]c(C#N)c1C)C(C#N)=C(N)O2 (configuration not stated)	1.1	-37	4	-27	36*	-7
O=C(c1cc(COc2c(F)cccc2F)on1)N(Cc1ccccc1)CC1CC1	.	.	1	.	0	.
COc1ccc(Nc2nnc(SCC(=O)N3CC(=O)Nc4ccccc43)s2)cc1	0.4	4	23	26	0	55*
COc1cc(-n2nc(C)c3c2OC(N)=C(C#N)C3c2ccccc2)c(Cl)c(Br)c1O (configuration not stated)	1	-29	-9	8	17*	-4
Cc1ccc(N(CC(=O)NC2CCCCC2)C(=O)CNC(=O)c2ccco2)c(C)c1	.	.	1	.	-3	.
CCC(COC)Oc1cc(NCc2ccccc2)c2ncn(C(C)C)c2c1 (configuration not stated)	.	.	58*	.	.	.
O=C(N/N=C/c1cc2c(cc1Br)OCO2)c1ccccn1	.	.	31	32	5	.
Nc1ccc2ncccc2c1	1	-12	-9	14	-1	2
CC1=C(C(=O)OC2CCCCC2)C(c2ccccc2Br)NC(=O)N1 (configuration not stated)	.	.	-16	.	5	.
CNC[C@@H](CC1CCCCC1)NC[C@H](CC(C)C)NCCc1cccc(C(F)(F)F)c1	.	.	92*	.	-1	.
COc1ccc2oc(-c3ccco3)cc(=O)c2c1	0.4	28	13	16	-3	59*
O=C(Nc1ccccc1Cl)C(=O)c1cn(CC(=O)N2CCOCC2)c2ccccc12	.	.	54*	.	-2	.
O=C(CSC(=S)N1CCSCC1)c1ccccc1	0.3	30	36	21	-7	68*
O=C(COc1coc(CN2CCN(c3ccccc3)CC2)cc1=O)NC1CCCCC1	.	.	4	.	.	.
CCCS(=O)(=O)NC(=O)C1(C)CCN(C(=O)c2cncc(Br)c2)C1 (configuration not stated)	.	.	-10	.	.	.
O=C(/C=C/c1ccccc1Cl)Nc1ccccc1	.	.	34	36	13	.
COc1ccccc1C(=O)Nc1ccc2ccccc2c1	.	.	2	.	.	.
CCc1nnc(NC(=O)CSc2ccc(-c3ccc(-n4cccn4)cc3)nn2)s1	.	.	77*	.	.	.
NC(=O)c1sc2nc(-c3ccccc3)c3c(c2c1N)CCCC3	1	22	1	.	9	-4
CCc1nc(N)nc(N)c1-c1ccc(Cl)c([N+](=O)[O-])c1	.	.	80*	.	.	.
SMILES	FLuc stim CS	STAT3 inh	TRAIL sens C8	PPC-1+TRAIL kill	HSP90 refold inh	FLuc inhib CS
Cc1ccc(NC(=O)c2ccsc2)cc1NS(C)(=O)=O	.	.	-24	.	4	.
COc1ccc(C(=O)O/N=C(/C)c2cccs2)cc1	0	1	9	-4	-4	96*
O=C(CCC(=O)c1ccc(F)cc1)NCC1(N2CCCCC2)CCCCC1	.	.	-5	.	.	.
C[C@@H]1CN([C@@H](C)CO)C(=O)CCCn2nncc2CO[C@@H]1CN(C)C(=O)C1CCCCC1	.	.	1	.	.	.
Cc1cc(C)n(-c2nnc(NC(C)(C)C)nn2)n1	0.5	-4	11	-1	1	53*
Cc1ccnc(N/N=C/c2ccccc2)n1	0.5	0	17	-3	-2	51*
Cc1ccc(-n2nc3c(N4CCC(C(=O)NCc5ccccc5C)CC4)nnc(C)c3c2C)cc1	.	.	2	.	2	.
COc1cccc(C(=O)Nc2ccc(-c3nnc(-c4ccco4)o3)cc2)c1	1	26	9	19	3	-4
O=C(CCl)N(CCc1ccccc1)CCc1ccccc1	.	.	95*	.	4	.
C/C(=N\Nc1nc2c(s1)CCCC2)c1ccccc1	0.9	-101	11	12	16*	14
CCOc1ccc(-n2nc3cc(C)c(N)cc3n2)cc1	.	.	59*	.	11	.
Cc1cc(C(=O)COc2cccnc2[N+](=O)[O-])c(C)n1Cc1cccs1	0.9	32	18	8	8	8
NC(=S)n1[nH]c(-c2ccc([N+](=O)[O-])cc2)c(N=Nc2cccc([N+](=O)[O-])c2)c1=O	1	19	53*	2	3	-2
CCN=C1NN=C(c2ccc(C)cc2)CS1	0.4	66*	7	-7	0	64*
Cc1[nH]n(-c2ccccc2)c(=O)c1N=Nc1c(O)cc(S(=O)(=O)N(C)C)c2ccccc12	.	.	58*	.	.	.
COc1ccc(OCC(=O)Nc2ccc(N3CCN(C(=O)c4ccco4)CC3)cc2)cc1	1.1	12	5	-23	1	-6
Cc1ccc(/C=C/C(=O)c2c(C)nc3ccccn23)cc1	0.5	8	22	7	-6	54*
CSc1nnc(NC(=O)c2nc(S(=O)(=O)Cc3cccc(C)c3)ncc2Cl)s1	.	.	84*	.	-2	.
CCCCNC(=S)N/N=C/c1cccc(OCC)c1O	.	.	8	1	-4	.
Clc1ccc(CNCc2cccs2)c(Cl)c1	1	8	-3	9	0	-2
O=C(ONC1=NCCCCC1)c1ccc(Cl)cc1	1.1	-6	83*	-2	3	-5
O=c1c2c([nH]c3ccc(Br)cc13)CCCC2	1.1	.	7	-8	.	-8
COc1cc2c3nnc(-c4ccc(F)cc4)c-3cn(Cc3ccc(C)cc3)c2cc1OC	1	8	84*	15	-1	-2
O=C(CSc1nnc(NC(=O)c2ccco2)s1)NCc1ccc2c(c1)OCO2	1	8	-7	-4	8	4
COc1cccc(/C=N/Nc2ccnc(=O)[nH]2)c1O	.	.	48*	.	15	.
CCN(CC(=O)Nc1c(F)cccc1F)C(=O)c1ccccn1	.	.	-1	.	.	.
Cc1ccc(S(=O)(=O)N(CC(=O)NCC2CCCO2)Cc2ccc(F)cc2)cc1 (configuration not stated)	.	.	6	.	-6	.
O=Nc1ccc(NOC(=O)c2ccccc2Br)cc1	0.2	-7	-3	24	0	77*
COc1ccc(C2NN=C(c3ccc(C)cc3)S2)cc1 (configuration not stated)	.	.	50*	.	-5	.
